Experimental data collected from several papers.
Compare with care: the assays were run in different laboratories.
Oprk1: Kappa-type opioid receptor (Oprk1, Rattus norvegicus, UniProt P34975)
MAOA: Amine oxidase [flavin-containing] A (MAOA, Homo sapiens, UniProt P21397)
CTSS: Cathepsin S (CTSS, Homo sapiens, UniProt P25774)

Compound	target	effect on	mode	technique	concentration	inhibition [%]
N=C(N)c1ccc2cc(OC(=O)c3ccc(N=C(N)N)cc3)ccc2c1	Dipeptidyl peptidase 3 (DPP3, Homo sapiens, UniProt Q9NY33)	enzyme activity	inhibitor		10 µM	3
Nc1ncnc2c1ncn2[C@@H]1O[C@H](CNS(=O)(=O)c2ccc3ccccc3c2)[C@@H](O)[C@H]1O	Protein arginine N-methyltransferase 3 (PRMT3, Homo sapiens, UniProt O60678)	enzyme activity	inhibitor		10 µM	-5
O=C(Nc1cccnn1)N1CCN([C@@H]2CCOc3cc(C(F)(F)F)ccc32)CC1	Oprk1	cell-free assay			20 µM	21
O=c1ccoc2ccc(OCCCCN3CCCCC3)cc12	MAOA	enzyme activity	inhibitor	fluorescence	10 µM	16
CCOC(=O)c1ccc(OC(=O)CCCCCNC(=N)N)cc1	CTSS	enzyme activity	inhibitor		10 µM	4
COc1cc(Nc2ncc(F)c(Nc3ccc4c(n3)NC(=O)C(C)(C)O4)n2)cc(OC)c1OC	Homeodomain-interacting protein kinase 3 (HIPK3, Homo sapiens, UniProt Q9H422)	binding		competition with immobilised ligand	10 µM	64
C[C@H](C(=O)N[C@H]1COc2ccccc2[C@@H]1S(C)(=O)=O)c1ccc(F)cc1	MAOA	cell-free assay	inhibitor		10 µM	-2
CN(C)C(=O)COC(=O)Cc1ccc(OC(=O)c2ccc(NC(=N)N)cc2)cc1	CTSS	enzyme activity	inhibitor		10 µM	3
CCN(CC)CCCC[C@H](NC(=O)[C@H](CC(C)C)NC(=O)[C@H](C)NC(=O)[C@H](Cc1ccccc1)NC(=O)c1ccc(C(C)(C)C)cc1)C(=O)N[C@@H](CO)C(=O)OC	Oprk1	ligand displacement		radioligand	10 µM	91
C#Cc1n[nH]c2c(-c3cn([C@@H](C)c4ccccn4)c(=O)[nH]c3=O)cc(F)cc12	Focal adhesion kinase 1 (PTK2, Homo sapiens, UniProt Q05397)	enzyme activity	inhibitor		0.1 µM	4.5
CC(C)C[C@H](NC(=O)[C@H]1O[C@@H]1C(=O)O)C(=O)NCCCCN=C(N)N	CTSS	enzyme activity	inhibitor		5 nM	18
O=C(NC[C@H](O)CO)[C@@H]1C[C@H](c2ccccc2)CCN1 (mixture of isomers)	Alpha-1A adrenergic receptor (ADRA1A, Homo sapiens, UniProt P35348)	ligand displacement		radioligand	10 µM	-16.2
COCc1c(-c2cc3cc(C)cc(OC)c3s2)c2c(N)ncnn2c1CN1CCNC(=O)C1	MAOA	enzyme activity	inhibitor		10 µM	-3
O=C(O)C(=O)Nc1sc2c(c1C(=O)O)CCNC2	Tyrosine-protein phosphatase non-receptor type 1 (PTPN1, Homo sapiens, UniProt P18031)	enzyme activity	inhibitor		30 µM	~50
Cn1cc(-c2cc(F)cc(N3CCn4c(cc5c4CCCC5)C3=O)c2CO)cc(Nc2ccc(N3CCN(C4COC4)CC3)cn2)c1=O	Cyclin-dependent kinase 5, with p35 (CDK5, Homo sapiens, UniProt Q00535)	enzyme activity	inhibitor		0.1 µM	6
